Only some compounds are listed: those with a hit (about 2.8% of all), similar ones and a draw of the others.
Mcl1-Bid inh: Mcl-1/Bid binding inhibitors, primary screen, biochemical, TR-FRET, 1536-well | Induced myeloid leukemia cell differentiation protein Mcl-1 (Homo sapiens), Q07820 | TR-FRET Mcl-1/Bid-Dy647 peptide binding | inhibition, % at 21.7 µM | hit rate 0.97% among 220,000 | AID 1021, 2008;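 active = compounds that cut the binding signal by more than half at the single screening dose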;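 note: His-tagged Mcl-1 with europium anti-His antibody binding Bid BH3 peptide; 0% = Mcl-1 plus peptide wells and 100% = peptide-only wells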
Target sequence (Q07820 whole entry, looked up): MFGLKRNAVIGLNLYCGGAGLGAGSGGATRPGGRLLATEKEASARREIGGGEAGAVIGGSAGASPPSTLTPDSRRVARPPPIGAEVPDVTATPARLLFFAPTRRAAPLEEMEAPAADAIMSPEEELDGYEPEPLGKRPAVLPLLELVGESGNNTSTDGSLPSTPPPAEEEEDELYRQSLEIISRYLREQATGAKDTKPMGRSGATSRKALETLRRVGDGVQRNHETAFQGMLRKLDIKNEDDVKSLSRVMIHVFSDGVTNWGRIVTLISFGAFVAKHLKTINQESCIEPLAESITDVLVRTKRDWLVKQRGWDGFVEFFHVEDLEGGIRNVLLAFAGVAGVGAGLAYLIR
Arbovirus inh: antivirals against arbovirus infection, primary screen, cell-based, full library, 10K replicate subset. inhibition, % at 10 µM. arbovirus infection cell-based antiviral screen. hit rate 0.37% among 200,000; in the data active = inhibition above about 30%
Bim-Mcl-1: inhibitors of Bim peptide binding to Mcl-1, primary screen, biochemical, bead-based flow cytometry, multiplex | Bim peptide-Mcl-1 binding | inhibition, % at 10 µM | hit rate 0.1% among 190,000 | AID 1009, 2008; in the data active = inhibition above about 40%;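 note: 0% = no compound tracer wells and 100% = peptide blocker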
Biofilm kill mix: clotrimazole potentiators killing C. albicans biofilm, primary screen, 4-compound mixtures. C. albicans biofilm persisters + clotrimazole, fluorescence viability; primary screen in compound mixtures of four per well. inhibition, % at 7.6 µM. hit rate 0.02% among 120,000;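 active = inhibition above 30.3% in the primary screen of four-compound pools, then above 30% when the compound was retested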;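 note: compounds exposed to preformed 24 h biofilms for 48 h; 0% = untreated biofilm control and 100% = clotrimazole plus chlorhexidine kill blank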
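Test system: C. albicans CAF4-2 wild-type biofilms; buffer or medium: RPMI/MOPS medium, pH 7.0; schedule: 24 h biofilm formation, then 48 h compound exposure, 37 °C; detection: Alamar Blue fluorescence; measure: percent inhibition of biofilm viability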
m-calpain inh: inhibitors of pig calpain II, primary screen, biochemical, fluorogenic peptide substrate, 1536-well. purified calpain II, 30 min. inhibition, % at 16 µM. hit rate 0.37% among 220,000. AID 1236, 2008;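 active = inhibition above about 50%, limit read from the data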
Mcl1 Noxa PPI: Mcl-1/Noxa binding inhibitors, primary screen, biochemical, TR-FRET, 1536-well; Induced myeloid leukemia cell differentiation protein Mcl-1 (Homo sapiens), Q07820; TR-FRET Mcl-1/Noxa peptide binding, 2 h; inhibition, % at 21.7 µM; hit rate 1.5% among 220,000; AID 1022, 2008;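 active = compounds that cut the protein-peptide binding signal by more than 50% relative to plate controls in a single-dose test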;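 note: His-tagged Mcl-1 with rhodamine Noxa BH3 peptide and terbium anti-His antibody; 0% = Mcl-1 plus Noxa peptide wells and 100% = peptide-only wells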
* marks the source's active call; other numbers are inactive results; x = no result given.

SMILES	Mcl1-Bid inh	Arbovirus inh	Bim-Mcl-1	Biofilm kill mix	m-calpain inh	Mcl1 Noxa PPI
COc1cccc(C(=O)N2CCN(C3CCN(Cc4ccccc4)CC3)CC2)c1	15	-7	3	x	13	33
C=CCn1c(SCC(=O)Nc2ccc(-c3nc4ccc(C)cc4s3)cc2)nnc1-c1ccccc1	66*	7	-1	14	-482	70*
O=C(O)/C(=C\c1ccccc1Cl)c1ccc(S(=O)(=O)N2CCCCC2)s1	36	13	0	10	-15	62*
O=C(O[C@@H]1Cc2c(O)cc(O)cc2O[C@@H]1c1cc(O)c(O)c(O)c1)c1cc(O)c(O)c(O)c1	1	-8	0	x	26	95*
CSc1ccccc1NC(=O)c1cc(-c2cccnc2)nc2ccc(Br)cc12	64*	0	0	10	-124	49
COc1ccccc1OCc1nc2ccccc2[nH]1	-27	1	-1	x	6	3
CCOc1ccc(NC(=O)CN(C)CC(=O)Nc2ccccc2SC)cc1OCC	-24	9	-8	-3	13	-15
CCCN1C(=O)/C(=C\C=C2/Sc3ccccc3N2CC)SC1=S	-26	-1	3	8	7	-9
CCCN(C(=O)c1cc2c(s1)CCC2)c1c(N)n(Cc2ccccc2)c(=O)[nH]c1=O	-24	x	x	17	-41	62*
CCOC(=O)c1ccc(NC(=O)c2ccc(C)c(S(=O)(=O)N3CCOCC3)c2)cc1	-28	33*	-2	x	12	-1
C#CCSc1ncc(S(=O)(=O)c2ccccc2)c(=O)[nH]1	13	30*	-2	14	-1	8
Cc1ccc(C)c(NC(=O)C2CCCN2C(=O)NC2CCCCC2)c1 (stereo not drawn)	3	-3	10	18	-5	2
Cc1ccc(C(=O)O)cc1-c1ccc(C=C2C(=O)c3ccccc3C2=O)o1	-55	-1	2	-12	-59	57*
CCOC(=O)c1c(C)[nH]c(C2=NNC(=Nc3cccc(Cl)c3)SC2)c1C	-18	-24	-3	15	-15	28
C=C(C)C(=O)Nc1cccc(C2=NOC3(C2)C[C@H](C(N)=O)N(C(=O)CC)C3)c1 (stereo partly drawn)	-34	x	x	11	15	69*
O=C(CC1S/C(=N/N=C/c2ccco2)NC1=O)Nc1ccccc1 (stereo not drawn)	-31	-1	-1	16	26	18
CCCC(c1nnnn1C1CCCCC1)N1CCN(C2CCCC2)CC1 (stereo not drawn)	51*	7	-3	x	-12	12
CCOC(=O)C1=C(O)/C(=C\c2ccc(O)c(OCC)c2)N=C1C	-97	x	x	8	9	25
Cc1sc(NC(=S)NC(=O)C2CCCCC2)c(C(N)=O)c1C	-54	11	13	-14	-2	10
CC(C)CC(c1nnnn1C1CCCC1)N1CCC(C(N)=O)CC1 (stereo not drawn)	0	20	0	12	51*	17
O=C(/C=C/c1cc2ccccc2o1)c1ccccc1O	4	x	x	9	21	-15
Cc1cc(C(=O)NC2CCCc3ccccc32)no1 (stereo not drawn)	-6	0	46*	x	-2	14
O=C(O)c1ccc(Cl)c(S(=O)(=O)Nc2ccc3[nH]c(=O)[nH]c3c2)c1	-3	x	x	22	-8	56*
COc1cc(C(C(=O)NC2CCCC2)N(C(=O)Cc2cccs2)C2CC2)cc(OC)c1OC (stereo not drawn)	-29	5	0	7	-11	1
CCOC(=O)c1c(-c2ccc(-c3ccccc3)cc2)csc1NC(=O)C1C2CCC(O2)C1C(=O)O (stereo not drawn)	25	-2	-6	x	-43	56*
COc1cccc(C(=O)NCC(=O)N/N=C/c2cccc(OC(=O)c3ccc([N+](=O)[O-])cc3)c2)c1	-15	-2	-1	21	14	6
O=C(CN1CCCCCC1)NN(Cc1ccccc1)c1ccccc1	26	x	x	7	18	22
CCOC(=O)c1c(C)oc2cc(Br)c(OC(=O)N3CCOCC3)cc12	92*	-4	-1	x	7	-2

High-throughput results from PubChem BioAssay.
